B1: tRNA (parent)
chain: GUUCCGUUGGCGUAAUGGUAACGCGUCUCCCUCCUAAGGAGAAGACUGCGGGUUCGAGUCCCGUACGGAACG

Variants at the floor of the assay were thinned out.

The variants in this series derive from B1. Put plainly: yeast fitness relative to wild type (ratio to wild type); higher = fitter; tRNA-Arg(CCU), competitive growth, 37 C, YPD. In a few lines:
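A pool of Saccharomyces cerevisiae strains, each with a tRNA-Arg(CCU) gene variant at the native genomic locus, was competed in YPD at 37°C for 24 hours across six parallel replicates. The variants had been chemically synthesised at a 3% per-site mutation rate over 69 sites, and gene amplicons before and after competition were read by 100-nucleotide paired-end sequencing. Darwinian fitness relative to wild type rested on changes in genotype frequencies. Genotypes required ≥ 100 starting reads, and estimates < 0.5 were set to 0.5.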
On to GUUCCGUUGGCGUUAUGGUAACGCGUCUCCCUCCUACGGAGAAGACUGCGGGUUCGAGUCCCGUACGGAACG [A14U A37C], for which the yeast fitness is 0.627. Take GUUCCGUUGGCGUAAUGGUAACGCGUCUCCCUCCUAAGGGGAAGACUGCGGGUUUGAGUCCCGUCCGGAACG [A40G C55U A65C]: the yeast fitness was 0.525. With GUUACGUUGGCGUAAUGGUAACGCGUCUCCUUCCCAAGGAGAAGACUGCGGGUUCGAGUCCCGUACGGAACG [C4A C31U U35C] the figure was no more than 0.5. With GUUCCGUUGGCGUAAUGGUAACGUGUCUCCCUCAUAAGAAGAAGACUGCGGGUUCGAGUCCCGUACGGAACG [C24U C34A G39A] the figure was 0.535; with GUUUCGUUGGCGUAAAGGUGACGCGUCUCCCUCCUAAGGAGAAGACUGUGGGUUCGAGUCCCGUAUGGAACG [C4U U16A A20G C49U C66U], no more than 0.5; with GUUCCCUUGGCGUACUGGUACCGCGUCUCCCUCUUAUGGAGAAGACUGCGGGUUCCAGGCCCGUACGGAACG [G6C A15C A21C C34U A37U G56C U59G], no more than 0.5. To GUUCCGUUGGCGUACUGGUAAGGCGUCUCCCUUCUAAGGAGAAGACUGCGGGUUCGAGGCCGGUACGGAACG [A15C C22G C33U U59G C62G] belongs 0.981. Consider GUUCCGUUGGCGUAAUGGUAACGCGUCUCGCUCCUAAGGAGAAGACUGCGGGUUCGAGUCCCGUAAGGAACG [C30G C66A], for which the yeast fitness is no more than 0.5. To GUUCCAUUGGCGUAAUGGUAACGCGUCUCCCUCCUAAGGAGAAGCGUGCGGGUUCGAGUCCCGUACGGAACG [G6A A45C C46G] belongs 0.617; to GUUCCGUUGCCGUAAUGGUAACGCGUCUCCCUCAUAAGGGGAAGACUGCGGGUUCGAGUCCCGUACGGAACG [G10C C34A A40G], 0.631.

As to GUUCCGUUGGCGUAAUGGUAACGCCUCUGCCUUCUAAGUAGAAGACUGCGGGUUCGAGUCCCGUACGGAACG [G25C C29G C33U G39U], the yeast fitness is no more than 0.5. Take GUUCCGUUGGCGUAAUGGUAACGCGUCUCCCUCCCAAUGAGAAGAUUGCGGGUUGGAGUCCCGUACGGAACG [U35C G38U C46U C55G]: the yeast fitness is no more than 0.5.

On to GUUCGGUUGCCGGAAUGGUAACGCGUCUCCGUCCUAAGGAGAAGACUGCGGGUUCGAGACCCGUACGGAACG [C5G G10C U13G C31G U59A], for which the yeast fitness is no more than 0.5. As for GUUUCGUUCGCGUAAUGAUAACGCGUCUGCUCCCUAAGGAGAAGACUGCCGGUUCGAGUCCCGUACGGAACG [C4U G9C G18A C29G C31U U32C G50C], the yeast fitness was no more than 0.5. For GUUCCGUUGGCGUAAUGGUAACGCGUCUCUCUCCUAAGGAGAAGACUGAGGAUUCGAGUCGCGUACGGAUCG [C30U C49A G52A C61G A70U], the yeast fitness is no more than 0.5. On to GUUCCGUUGGUGUAAUGGUAACGCGUCUUCCUCCUAAGGAGAAGCCUGCGGGUUCGAGUGCCGUCCGGAACG [C11U C29U A45C C60G A65C], for which the yeast fitness is no more than 0.5. To GUUCCGUUGGCGUAAUGGUAACGCGUCUCCCGACUAAGGAGAAGACUGCGGGUUCGAGUCCCGUACGGAACG [U32G C33A] belongs 0.601; to GUUACGUUGGCGUAAUGGUAAUGCGUCUCCCUCCUAAGGAGAAGACUGCGGGUUCGAGUCCCGUACGAAACG [C4A C22U G68A], no more than 0.5; to GUUCUGUUGGCGUAAUGGUAAGGCGUCUCCCUCCUAAGGAGAAGACUGCGGGUUCGAGUCCCGUAGGGAACG [C5U C22G C66G], 0.547.

Consider GUUUCGUUGGCGUAAUGGUAACGCGCUUCCCUCCUAAGGAGAAGACUGCGGGUUCGAGUCCCGUACGGAACG [C4U U26C C27U], for which the yeast fitness came to 0.678. With GUUCUGUUGGCGUAAUGGUAAUGCGUCUCCCUCCUAUGGAGAAGACUGCGGGUUCGAGUCCCGUACAGAACG [C5U C22U A37U G67A] the figure was no more than 0.5; with GUUCCGUUUGCGUAAUGGUAACGCGUCUCCCUCCUAAGGAGAGGACUGCGGGUUCGAGUCCCGUACGGAACG [G9U A43G], 0.817.

Turning to GUUCCGUUGGCGUAAUGGUAACGCAUCUCCCUCCUAAGGAGAAGACUGCGGGUGCGAGUCCCGUACGGAACG [G25A U54G], the yeast fitness turned out to be 0.566. With GUUCCGUUGGCGUAAUGGUAACGCGUCUCCCUCCUAAGAAGAAGACUGCGGGUUCGUGUCCCGUACGGAACG [G39A A57U] the figure was 0.834; with GUUCCGUUGGCGUAAAGGUAACGCGUCUCCCUCCUAAGGAGAAGACUGCGGGUUCAAGUCCCGUACGGCACG [U16A G56A A69C], 0.753; with GUUCCGUUGGUGUAAUGGUAACGCGUCUCCCUCCUAAGGAGAAGACUGCGGCUUCGAGUCGCGUACGGAACG [C11U G52C C61G], no more than 0.5. As for GUUCCGUUGGCGUAAUGGUAACGCGACUCCCUCCUAAGGAGAAGACUGGGGGUUCGAGUCCCGUACGGCACG [U26A C49G A69C], the yeast fitness was 0.6. To GUUCUGUUGGCGUAAUGGUAGCGGGUCGCCCUCCUAAGGAGAAGACUGCGGGUUCGAGUCCCGUACGGAACG [C5U A21G C24G U28G] belongs no more than 0.5; to GUUCAGUUGGCGUAAUGGUAACGCGUCUCUCUCCUAAGGAGAAGACUGCGGGUUCGAGCCCAGUACGGAACG [C5A C30U U59C C62A], no more than 0.5; to GUUCCGUUGGCGUAAUGGUAACGCGUCUCCCUACUAAGGAGAAGACUGCGGGUUGGAGUCCCGUAUGGAACG [C33A C55G C66U], no more than 0.5. For GUUCCGUUGGCGUAAUGGUAACGCGUCUCCCUGCUAAGGAGAAGACUGCGAGUUCGAGUCCCGUACGGAACG [C33G G51A], the yeast fitness amounted to 0.626. With GUUCCGUUGCCGUAAUGGUAACGGGUCUCCCUCCUAAGGAGAAGACUGCGGGUUCGAGUCCCGUACGGAUCG [G10C C24G A70U] the figure was no more than 0.5. Consider GUUCCGUUGGCCUAAUGGUAACGCGUCUCCCUCCGAAGGAGAAGACUGCGGGUUCGAAUCCCGUACAGAACG [G12C U35G G58A G67A], for which the yeast fitness came out at 0.706.

As to GUUCCGUUGGCGUCAUGGUAACACGUCUUCCUCCCAAGGAGAAGACUGCGGGUUGGAGUCCCGUACGGAACG [A14C G23A C29U U35C C55G], the yeast fitness was 0.627. With GUUCCGUUGGCGUAAUGGUAGCGCGUCUCCCUCUUAAGGAGAAGACUGCGGGUUGGAGUCCCGUACGGAACG [A21G C34U C55G] the figure was no more than 0.5; with GUUCCGUUGGCCUAAUGGUUACGCAUCUCCCUCCUGAGGAGAAGACUGCGGGUUCGAGUCCCGUACGGAACG [G12C A20U G25A A36G], no more than 0.5. Take GUUCCGUUAGCGUAAUGGUAACGCGUCUGCCUCCUAAGGAGAAGACUGCGGGUUCGAGUCCCGUAUGGAACG [G9A C29G C66U]: the yeast fitness was no more than 0.5.

Values taken from the RNAGym collection of RNA variant scans (doi:10.1126/science.aae0568).
